We go through 16 molecules from ChEMBL document CHEMBL1949657, “Chemical modification of the multitarget neuroprotective compound fisetin” (J Med Chem, 2012).

Activity calls are given as the source filed them.

Tested on in one assay: not listed separately
The assay is described as follows: Antioxidant activity against ABTS radical assessed as trolox equivalent after 4 mins by TEAC assay. Format: functional.
Conditions: not given
The gist of the method: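 ABTS radical cation formed overnight with potassium persulfate and diluted to OD ~0.7 at 734 nm, then mixed with derivative in ethanol. Loss of A734 followed over 4 min. TEAC = slope of % absorbance inhibition vs concentration divided by the slope for Trolox.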
As to `COc1cc(-c2cc(=O)c3ccc4ccccc4c3o2)ccc1O`, the Activity came out at 0.2 equiv.
On the same count and under the same terms, as for `COc1cc(-c2ccc(O)cc2O)nc2ccccc12`, the figure is 0.05 equiv.
Turning to `COc1cc(-c2oc3c(ccc4ccccc43)c(=O)c2O)ccc1OCc1ccccc1`, the Activity came out at 0 equiv.
The same measure, in the same setting: as for `CC(C)Oc1cc(-c2ccc(N(C)C)cc2)nc2ccccc12`, the figure is 0.15 equiv; as for `CCOc1cc(-c2ccc(O)c(O)c2)nc2ccccc12`, 0.9 equiv; as for `COc1cc(-c2oc3cc(C)c(C)cc3c(=O)c2O)ccc1OCc1ccccc1`, 0.27 equiv.
The same measure, in the same setting: the figure for `O=c1c(O)c(-c2ccc(O)c(O)c2)oc2c1ccc1ccccc12` is 2.4 equiv.
Same read-out and setting: the figure for `COc1cc(-c2oc3c(ccc4ccccc43)c(=O)c2O)ccc1O` is 0.63 equiv; for `O=c1cc(-c2ccc(O)c(O)c2)oc2c1ccc1ccccc12` it is 0.18 equiv; for `O=c1c(O)c(-c2ccc(N3CCCC3)cc2)oc2c1ccc1ccccc12` it is 1.44 equiv.
On to `Cc1cc2oc(-c3ccc(O)c(O)c3)c(O)c(=O)c2cc1C`, for which the Activity came to 1.89 equiv.
Still for that read-out and setting: the figure for `COc1ccc(-c2cc(OC)c3ccccc3n2)cc1O` is 0.24 equiv; for `CCOc1ccc(-c2oc3c(ccc4ccccc43)c(=O)c2O)cc1OCC` it is 0.15 equiv.
Turning to `CN(C)c1ccc(-c2cc(=O)c3ccc4ccccc4c3o2)cc1`, the Activity is 0.24 equiv.
Still for that read-out and setting: the figure for `Cc1cc2oc(-c3ccc(N4CCCC4)cc3)cc(=O)c2cc1C` is 0.12 equiv; for `Cc1cc2oc(-c3ccc(O)c(O)c3)cc(=O)c2cc1C` it is 0.27 equiv.

A further assay concerns N9. The experiment in a line: Antiinflammatory activity in mouse N9 cells assessed as reduction of LPS-induced microglial activation at 1 to 10 uM measured as nitrite level after 24 hrs by Griess reagent-based assay. The arrangement: scale not given: the % may be the effect or the level left.
Conditions: not given
The assay is classed as functional. The gist of the method: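 N9 microglia in DME with 7.5% DFCS, given 10 μg/ml LPS alone or with derivatives (1–10 μM) for 24 h. Medium spun to remove floating cells, then nitrite measured with Griess reagent, 10 min at room temperature, absorbance 550 nm. Fisetin 10 μM as positive control. Tested twice; positives tested a third time.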
A general note: Nitrite, measured by Griess reagent, commonly stands in for NO production.
As for `COc1cc(-c2cc(=O)c3ccc4ccccc4c3o2)ccc1O`, the Activity was found to be 19%.
On the same count and under the same terms, the figure for `COc1cc(-c2ccc(O)cc2O)nc2ccccc12` is 84%.
Still for that read-out and setting: the figure for `COc1cc(-c2oc3c(ccc4ccccc43)c(=O)c2O)ccc1OCc1ccccc1` is 88%; for `CC(C)Oc1cc(-c2ccc(N(C)C)cc2)nc2ccccc12` it is 71%; for `CCOc1cc(-c2ccc(O)c(O)c2)nc2ccccc12` it is 90%.
Same read-out and setting: the figure for `COc1cc(-c2oc3cc(C)c(C)cc3c(=O)c2O)ccc1OCc1ccccc1` is 14%; for `O=c1c(O)c(-c2ccc(O)c(O)c2)oc2c1ccc1ccccc12` it is 91%.
With `COc1cc(-c2oc3c(ccc4ccccc43)c(=O)c2O)ccc1O`, the Activity is reported as 78%.
On the same count and under the same terms, the figure for `O=c1cc(-c2ccc(O)c(O)c2)oc2c1ccc1ccccc12` is 55%; for `O=c1c(O)c(-c2ccc(N3CCCC3)cc2)oc2c1ccc1ccccc12` it is 26%.
Same read-out and setting: as for `Cc1cc2oc(-c3ccc(O)c(O)c3)c(O)c(=O)c2cc1C`, the figure is 82%; as for `COc1ccc(-c2cc(OC)c3ccccc3n2)cc1O`, 69%; as for `CCOc1ccc(-c2oc3c(ccc4ccccc43)c(=O)c2O)cc1OCC`, 13%.
Still for that read-out and setting: the figure for `CN(C)c1ccc(-c2cc(=O)c3ccc4ccccc4c3o2)cc1` is 35%.
As for `Cc1cc2oc(-c3ccc(N4CCCC4)cc3)cc(=O)c2cc1C`, the Activity is 2%.
Still for that read-out and setting: as for `Cc1cc2oc(-c3ccc(O)c(O)c3)cc(=O)c2cc1C`, the figure is 93%.

The test system of the next assay is PC-12. The assay is described as follows: Neurotrophic activity in rat PC12 cells assessed as neurite outgrowth at 1 to 10 uM after 24 hrs.
Conditions: not given
The assay is classed as functional, cell-based. The gist of the method: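 PC12 cells in N2 medium given derivatives (1–10 μM) for 24 h, fisetin 10 μM as positive control. 100 cells counted in each of three fields. A cell scored positive with ≥1 neurite longer than one cell-body diameter. Tested twice; positives tested a third time.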
Regarding `COc1cc(-c2cc(=O)c3ccc4ccccc4c3o2)ccc1O`, the result was inactive.
Still for that read-out and setting: the entry for `COc1cc(-c2ccc(O)cc2O)nc2ccccc12` is “inactive”; for `COc1cc(-c2oc3c(ccc4ccccc43)c(=O)c2O)ccc1OCc1ccccc1` it is “Active”; for `CC(C)Oc1cc(-c2ccc(N(C)C)cc2)nc2ccccc12` it is “inactive”.
For the molecule `CCOc1cc(-c2ccc(O)c(O)c2)nc2ccccc12`, the result was Active.
Same read-out and setting: as for `COc1cc(-c2oc3cc(C)c(C)cc3c(=O)c2O)ccc1OCc1ccccc1`, the entry is “inactive”.
Regarding `O=c1c(O)c(-c2ccc(O)c(O)c2)oc2c1ccc1ccccc12`, the outcome was Active.
On the same count and under the same terms, the entry for `COc1cc(-c2oc3c(ccc4ccccc43)c(=O)c2O)ccc1O` is “Active”; for `O=c1cc(-c2ccc(O)c(O)c2)oc2c1ccc1ccccc12` it is “Active”; for `O=c1c(O)c(-c2ccc(N3CCCC3)cc2)oc2c1ccc1ccccc12` it is “Active”.
On the same count and under the same terms, as for `Cc1cc2oc(-c3ccc(O)c(O)c3)c(O)c(=O)c2cc1C`, the entry is “inactive”.
The same measure, in the same setting: as for `COc1ccc(-c2cc(OC)c3ccccc3n2)cc1O`, the entry is “inactive”; as for `CCOc1ccc(-c2oc3c(ccc4ccccc43)c(=O)c2O)cc1OCC`, “inactive”.
Turning to `CN(C)c1ccc(-c2cc(=O)c3ccc4ccccc4c3o2)cc1`, the outcome was inactive.
Regarding `Cc1cc2oc(-c3ccc(N4CCCC4)cc3)cc(=O)c2cc1C`, the outcome was inactive.
On the same count and under the same terms, as for `Cc1cc2oc(-c3ccc(O)c(O)c3)cc(=O)c2cc1C`, the entry is “inactive”.

A further assay relates to HT-22. The assay is described as follows: Neuroprotective activity in mouse HT22 cells assessed as reduction in IAA-induced ischemia after 24 hrs by MTT assay. Format: functional, cell-based. Particulars: Mus musculus, HT-22, 24 h; read-out: EC50. The gist of the method: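 HT22 cells seeded at 5×10^3/well. Next day switched to DMEM + 7.5% DFCS with 20 μM IAA ± derivative doses for 2 h, then IAA-free medium with derivative for 20 h. MTT 2.5 μg/ml for 4 h at 37 °C, solubilised in DMF/SDS pH 4.7, A570 read. Controls for compound toxicity and assay interference. EC50 from dose series; tested twice, third time if EC50 < 1 μM.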
As to `COc1cc(-c2cc(=O)c3ccc4ccccc4c3o2)ccc1O`, the EC50 was found to be 40 nM.
For `COc1cc(-c2ccc(O)cc2O)nc2ccccc12`, the concentration giving a half-maximal response (EC50) was above 500 nM.
`COc1cc(-c2oc3c(ccc4ccccc43)c(=O)c2O)ccc1OCc1ccccc1`: the EC50 was 80 nM.
For `CC(C)Oc1cc(-c2ccc(N(C)C)cc2)nc2ccccc12`, the EC50 was found to be 50 nM.
Still for that read-out and setting: the figure for `CCOc1cc(-c2ccc(O)c(O)c2)nc2ccccc12` is 20 nM.
As for `COc1cc(-c2oc3cc(C)c(C)cc3c(=O)c2O)ccc1OCc1ccccc1`, the EC50 worked out at 170 nM.
Turning to `O=c1c(O)c(-c2ccc(O)c(O)c2)oc2c1ccc1ccccc12`, the EC50 was found to be 90 nM.
The same measure, in the same setting: the figure for `COc1cc(-c2oc3c(ccc4ccccc43)c(=O)c2O)ccc1O` is above 500 nM; for `O=c1cc(-c2ccc(O)c(O)c2)oc2c1ccc1ccccc12` it is 80 nM; for `O=c1c(O)c(-c2ccc(N3CCCC3)cc2)oc2c1ccc1ccccc12` it is 70 nM.
Still for that read-out and setting: the figure for `Cc1cc2oc(-c3ccc(O)c(O)c3)c(O)c(=O)c2cc1C` is 500 nM; for `CCOc1ccc(-c2oc3c(ccc4ccccc43)c(=O)c2O)cc1OCC` it is 300 nM; for `CN(C)c1ccc(-c2cc(=O)c3ccc4ccccc4c3o2)cc1` it is 250 nM.
Still for that read-out and setting: the figure for `Cc1cc2oc(-c3ccc(N4CCCC4)cc3)cc(=O)c2cc1C` is above 500 nM; for `Cc1cc2oc(-c3ccc(O)c(O)c3)cc(=O)c2cc1C` it is 250 nM.

The same assay, now with this note: ht-22.
With `COc1ccc(-c2cc(OC)c3ccccc3n2)cc1O`, the EC50 entry was “Not Active”.

The subject of another assay is HT-22. The experiment in a line: Neuroprotective activity against glutamate-induced GSH loss in mouse HT22 cells assessed as intracellular GSH level at 1 to 10 uM after 24 hrs. The assay is classed as functional, cell-based.
Conditions: not given
The gist of the method:
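HT22 cells given derivatives (1–10 μM) with 5 mM glutamate. After 24 h, cell extracts analysed for total intracellular GSH by chemical assay. Fisetin 10 μM as positive control. Tested twice; positives tested a third time.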
In the case of `COc1cc(-c2cc(=O)c3ccc4ccccc4c3o2)ccc1O`, the result was inactive.
On the same count and under the same terms, the entry for `COc1cc(-c2ccc(O)cc2O)nc2ccccc12` is “inactive”; for `COc1cc(-c2oc3c(ccc4ccccc43)c(=O)c2O)ccc1OCc1ccccc1` it is “inactive”.
On to `CC(C)Oc1cc(-c2ccc(N(C)C)cc2)nc2ccccc12`, for which the result was inactive.
`CCOc1cc(-c2ccc(O)c(O)c2)nc2ccccc12`: the outcome was Active.
Same read-out and setting: as for `COc1cc(-c2oc3cc(C)c(C)cc3c(=O)c2O)ccc1OCc1ccccc1`, the entry is “inactive”; as for `O=c1c(O)c(-c2ccc(O)c(O)c2)oc2c1ccc1ccccc12`, “inactive”; as for `COc1cc(-c2oc3c(ccc4ccccc43)c(=O)c2O)ccc1O`, “inactive”.
On the same count and under the same terms, as for `O=c1cc(-c2ccc(O)c(O)c2)oc2c1ccc1ccccc12`, the entry is “inactive”.
As to `O=c1c(O)c(-c2ccc(N3CCCC3)cc2)oc2c1ccc1ccccc12`, the outcome was inactive.
Still for that read-out and setting: the entry for `Cc1cc2oc(-c3ccc(O)c(O)c3)c(O)c(=O)c2cc1C` is “inactive”.
The same measure, in the same setting: the entry for `COc1ccc(-c2cc(OC)c3ccccc3n2)cc1O` is “inactive”.
On the same count and under the same terms, as for `CCOc1ccc(-c2oc3c(ccc4ccccc43)c(=O)c2O)cc1OCC`, the entry is “inactive”.
With `CN(C)c1ccc(-c2cc(=O)c3ccc4ccccc4c3o2)cc1`, the outcome was inactive.
Still for that read-out and setting: as for `Cc1cc2oc(-c3ccc(N4CCCC4)cc3)cc(=O)c2cc1C`, the entry is “inactive”.
Same read-out and setting: as for `Cc1cc2oc(-c3ccc(O)c(O)c3)cc(=O)c2cc1C`, the entry is “inactive”.

What is called EC50 is the midpoint of the concentration-response curve.
